Screening results as filed in PubChem BioAssay.
An excerpt weighted towards active compounds, which were near 2% of everything screened.
STEP block: STEP (human) phosphatase inhibition; recombinant STEP, OMFP fluorogenic substrate, fluorescence; AID 588621; P54829; 360,000 tested, 0.25% active; inhibition, % at 20 µM;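 active means inhibition at 20 µM, scaled per plate between control wells, above about 37%, limit read from the data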;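 further: 0% = DMSO with enzyme and substrate and 100% = substrate only without enzyme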
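Assay system: isolated STEP enzyme / Timing: 20 min at room temperature, dark / Doses: 20 µM, 1% DMSO / Technique: fluorescence intensity, excitation 480 nm, emission 540 nm / Reagent: fluorogenic phosphatase substrate OMFP at 25 µM final / Measure: percent inhibition scaled to no-enzyme and uninhibited-enzyme controls, plate-pattern corrected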
Scp1 inh: inhibitors of human Scp-1 phosphatase. Q9GZU7. inhibition, % at 20 µM. 340,000 tested, 0.88% active. Recombinant Scp1, phosphopeptide, malachite green phosphate absorbance. AID 493091;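 active means inhibition above about 50% at 20 µM, limit read from the data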;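 further: plate controls were DMSO wells with enzyme for no effect and wells lacking enzyme for full effect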
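Times: enzyme reaction 45 min at room temperature, colour 5 min, stabilisation 30 min. Material: SCP-1 catalytic fragment, aa 76-261. Medium: Acidic Tris acetate buffer with magnesium and detergent. Signal: colorimetric free-phosphate detection, absorbance 630 nm. Read-out basis: % inhibition of SCP-1 phosphate liberation. Reagent: Phosphorylated 17-residue peptide substrate.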
SUMO1-SIM PPI: alters human SUMO1 binding to SIM partners; SUMO1 binding to a labelled peptide, TR-FRET, 1 h; inhibition, % at 20 µM; 360,000 tested, 0.33% active; in the data active means inhibition above about 37%
CSN deneddyl inh: blocks human CSN-mediated cullin deneddylation; Purified CSN, SCF-Nedd8-OG deneddylation, fluorescence polarization; 360,000 tested, 0.38% active; inhibition, % at 12.5 µM; Q92905;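 active means pattern-corrected inhibition above about 35%, with an unprinted fluorescence ratio check between 0.5 and 1.5, limit read from the data, passing the limit was not always enough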;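 further: 0% = enzyme with substrate and 100% = substrate without enzyme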
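assay system = purified human Csn5 enzyme expressed in HEK293T cells | amount = 0.24 nM enzyme | buffer or medium = Tris/NaCl/DTT buffer, pH 7.5 | reagent = 10 nM SCFSkp2-Nedd8OG | compound = one concentration, 12.5 µM, 0.25% DMSO | times = 90 min reaction at room temperature | signal = FP | read-out basis = % inhibition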
LMPTP inh: LMPTP (human) inhibition; 360,000 tested, 0.22% active; P24666; AID 651560; recombinant LMPTP-A, OMFP fluorogenic substrate, fluorescence intensity; inhibition, % at 20 µM;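 active means compounds that cut the enzyme signal by at least half of the control window in the single-dose screen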;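 further: plate controls were DMSO wells with enzyme plus substrate for no effect and substrate without enzyme for full effect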
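Buffer or medium: Bis-Tris pH 6.0, DTT, detergent; Assay system: LMPTP-A enzyme; Quantity: 0.625 nM enzyme; Detection: endpoint fluorescence intensity; Times: 50 min dark incubation at room temperature; Controls: substrate-only low control, DMSO enzyme-plus-substrate high control; Doses: single 20 µM dose; Read-out: percent inhibition versus substrate-only and uninhibited controls; Reagent: 400 µM OMFP.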
DNMT1 inh: DNMT1 (human) enzyme inhibition. DNMT1 molecular beacon, Hinp1I cleavage, fluorescence. inhibition (reported as % activation of signal), % at 10 µM. 360,000 tested, 0.83% active. AID 588458; in the data active means inhibition above about 50%
Target sequence (P26358 504-1616 limits assumed): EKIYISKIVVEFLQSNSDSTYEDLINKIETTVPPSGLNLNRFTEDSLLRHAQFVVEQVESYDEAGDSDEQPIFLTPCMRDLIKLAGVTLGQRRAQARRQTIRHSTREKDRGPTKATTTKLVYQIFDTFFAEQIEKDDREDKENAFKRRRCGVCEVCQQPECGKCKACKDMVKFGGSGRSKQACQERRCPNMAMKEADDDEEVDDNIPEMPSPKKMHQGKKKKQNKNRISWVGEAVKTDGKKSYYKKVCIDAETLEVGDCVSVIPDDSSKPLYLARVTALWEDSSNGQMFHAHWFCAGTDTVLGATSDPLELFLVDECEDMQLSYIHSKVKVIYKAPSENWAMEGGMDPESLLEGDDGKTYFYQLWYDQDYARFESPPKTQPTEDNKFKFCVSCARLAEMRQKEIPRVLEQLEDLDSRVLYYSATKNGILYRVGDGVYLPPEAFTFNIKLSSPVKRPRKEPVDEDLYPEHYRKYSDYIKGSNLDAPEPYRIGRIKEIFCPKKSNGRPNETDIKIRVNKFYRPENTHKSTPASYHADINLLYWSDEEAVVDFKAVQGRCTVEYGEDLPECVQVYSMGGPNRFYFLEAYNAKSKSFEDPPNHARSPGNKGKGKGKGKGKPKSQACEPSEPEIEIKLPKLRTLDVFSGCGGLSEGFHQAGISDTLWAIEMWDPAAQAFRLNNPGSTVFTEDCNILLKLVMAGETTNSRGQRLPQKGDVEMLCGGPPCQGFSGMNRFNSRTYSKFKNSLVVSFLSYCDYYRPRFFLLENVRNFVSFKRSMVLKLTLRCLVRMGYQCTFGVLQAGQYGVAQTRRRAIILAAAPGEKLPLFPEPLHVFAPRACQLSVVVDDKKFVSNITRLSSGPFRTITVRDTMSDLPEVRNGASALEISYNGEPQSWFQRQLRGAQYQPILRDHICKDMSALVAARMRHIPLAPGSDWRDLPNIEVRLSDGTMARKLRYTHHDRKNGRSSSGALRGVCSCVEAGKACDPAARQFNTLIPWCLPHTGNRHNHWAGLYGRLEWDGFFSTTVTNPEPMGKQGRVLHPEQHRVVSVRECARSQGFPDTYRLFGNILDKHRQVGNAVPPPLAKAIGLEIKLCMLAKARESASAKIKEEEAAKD
DNMT1 interf DR: beacon fluorescence artifact, dose response counter-screen; shares compounds with DNMT1 inh; AID 602382; 200 tested, under 10 active; molecular beacon fluorescence, spectral interference counter-screen; IC50, µM; call rule not given here
DNMT1 confirm: confirmation of human DNMT1 inhibitors | shares compounds with DNMT1 inh | DNMT1 molecular beacon HinP1I cleavage, fluorescence | inhibition, % at 10 µM | 2,300 tested, 8% active | AID 602385;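 active means average inhibition of at least 30% in the single-concentration confirmation test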
DNMT1 interf: counter-screen for DNMT1 inhibitors: spectral interference; AID 602387; 2,300 tested, 1% active; shares compounds with DNMT1 inh; DNMT1 molecular beacon spectral interference counterscreen, fluorescence 485/520; activation (fluorescence interference), % at 10 µM;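 active means activation of at least 30% at 10 µM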;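 further: DNMT1 catalytic domain with a HinP1I cleavage step and a FAM/dabcyl DNA beacon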
* marks the source's active call; other numbers are inactive results; . = no result shown.

SMILES	STEP block	Scp1 inh	SUMO1-SIM PPI	CSN deneddyl inh	LMPTP inh	DNMT1 inh	DNMT1 confirm	DNMT1 interf	others
CCN(C(=O)C(C)N1C(=O)/C(=C/c2ccco2)SC1=S)C1CCS(=O)(=O)C1 (stereo not drawn)	14.8	35.9	-3.0	34.0	4.0	63.4*	0.0	1.2
O=C1NC[C@@H](CCCCN2CCN(CCc3ccccc3)C(=O)C2=O)N(CCC2CCCCC2)C1=O	.	.	1.6	-5.2	0.8	.	.	.
NC(=S)N/N=C/c1coc2ccc(Cl)cc2c1=O	0.2	-3.2	-6.1	-2.3	0.5	-2.2	.	.
COc1cc(OC)c(-c2cc(C(=O)O)ccc2OC)c(OC)c1	-2.7	-7.3	0.8	-12.6	-0.2	3.7	.	.
Cc1ccc2nc(/C(C#N)=C\c3ccc(Oc4ccc([N+](=O)[O-])cn4)cc3)[nH]c2c1	0.8	10.6	-12.7	-4.6	0.2	53.8*	6.2	2.6
CSc1sc(-c2n[nH]c(=S)n2C)c2c1C=CCC2	-0.3	4.0	9.0	8.6	50.4*	65.5*	-1.6	-6.5
CCN(CC)S(=O)(=O)c1ccc(NS(=O)(=O)CC23CCC(CC2=O)C3(C)C)cc1 (stereo not drawn)	0.3	0.5	0.1	-0.3	-1.2	-1.0	.	.
Cc1n[nH]c(=O)n(N=Cc2c[nH]c3ccccc23)c1=O	-4.2	.	-1.6	3.4	-0.7	-1.3	.	.
COc1ccc(NC(=O)C2Cc3c(-c4ccco4)ccnc3O2)cc1OC (stereo not drawn)	-0.7	.	-1.1	-0.9	1.1	89.8*	0.6	1.7
Cn1c2ccccc2c2c(=O)oc3ccccc3c21	4.5	1.3	-2.1	4.5	7.7	51.9*	29.0	-2.1	DNMT1 interf DR=>99
COc1ccc(CNC(=O)c2c(-c3c(F)cccc3Cl)noc2C)cc1	-0.4	-15.4	3.5	-4.3	-1.4	1.8	.	.
Cc1nnc(NC(=O)CSc2nnc(-c3ccco3)n2C(C)C)s1	0.2	-5.5	0.1	0.1	-0.1	-0.1	.	.
Cc1cc(NC(=O)c2cc(C3CC3)on2)no1	-0.5	-1.2	3.6	3.3	-0.4	55.9*	0.8	-0.6
CC1CCC(NC(=O)CNC(=O)c2cccs2)CC1 (stereo not drawn)	0.6	-2.2	6.6	5.8	0.6	4.5	.	.
CCc1nc(Nc2ccncc2)c2oc3ccccc3c2n1	-2.1	-1.1	0.9	-1.8	-0.3	50.9*	21.3	4.9
O=C(C1CCCN(CCCc2ccccc2)C1)N1CCCCC1 (stereo not drawn)	1.4	-7.8	0.1	-4.8	0.4	1.3	.	.
CCN(CC)CCCNc1nc(-c2ccccc2)nc2ccccc12	2.3	-9.4	2.3	3.0	49.6	2.1	.	.
CC(Sc1nc(=O)cc(N)n1CCc1ccccc1)C(=O)NCc1ccccc1 (stereo not drawn)	2.4	-0.3	2.1	-3.9	-1.2	0.5	.	.
CN(C(=O)COC(=O)c1cc([N+](=O)[O-])ccc1Cl)c1ccccc1	-1.7	-2.3	-28.0	2.0	-0.9	0.4	.	.
COc1ccc(NC(=O)COC(=O)c2c3c(nc4ccccc24)CCCC3)cc1	-0.6	1.6	1.3	5.6	0.7	54.6*	2.2	3.9
Cc1ccccc1CC1SC(N=C(N)N)=NC1=O (stereo not drawn)	-0.6	-8.1	0.3	0.0	-3.3	0.5	.	.
COc1ccc(NC(=O)/C=C/c2ccc(Br)o2)cn1	1.0	11.2	-6.8	27.2	13.6	50.5*	-1.4	0.5
COC(=O)c1ccccc1NC(=O)CSc1nc(N)cc(N)n1	-1.7	-6.0	0.6	3.3	0.1	1.3	.	.
C#CCn1c(=NC(=O)c2cccs2)sc2cccc(OC)c21	2.0	16.8	-5.1	-1.8	11.1	57.9*	3.2	33.4*
O=C1CC(c2ccco2)Sc2nc3ccccc3n21 (stereo not drawn)	6.7	-0.2	10.8	28.3	1.0	55.9*	5.0	5.2
SMILES	STEP block	Scp1 inh	SUMO1-SIM PPI	CSN deneddyl inh	LMPTP inh	DNMT1 inh	DNMT1 confirm	DNMT1 interf	others
COc1ccc(-c2cc3ccccc3oc2=O)cc1NC(=O)c1ccc(Br)o1	4.6	1.1	9.1	27.4	15.6	85.2*	1.8	-4.5
CCOc1ccc2nc(N3C(=O)C(O)=C(C(=O)c4ccco4)C3c3ccco3)sc2c1 (stereo not drawn)	7.0	10.4	-4.6	7.1	10.8	36.4	.	.
S=c1[nH]nc(-c2n[nH]c3c2CCC3)n1/N=C/C=C/c1ccco1	5.7	-4.3	22.5	14.7	1.3	50.9*	6.4	6.1
CCOC(=O)c1ccc(NC(=S)N2CCN(C(=O)C3CCCO3)CC2)cc1 (stereo not drawn)	1.1	-5.0	-2.4	1.0	1.1	0.0	.	.
O=C(Nc1cccc(Cl)c1)c1nc[nH]c1C(=O)NCCCCNC(=O)c1[nH]cnc1C(=O)Nc1cccc(Cl)c1	-0.3	-8.2	-6.2	-0.6	-0.9	52.7*	5.0	2.4
Cc1sc2nc(SCC(=O)N(C)Cc3ccccc3)n(-c3ccccc3)c(=O)c2c1C	5.0	-11.2	-1.8	-1.2	4.9	70.4*	-1.1	-5.3
CC1=C/C(=C\c2ccc(Br)o2)C(=O)O1	24.3	82.2*	6.2	32.3	11.1	105.7*	46.2*	-2.1	DNMT1 interf DR=>99
COc1cc(/C=C2\C=CC(=O)O2)cc(OC)c1	2.9	-12.3	-23.6	14.4	0.5	1.3	.	.
NC(=O)CC[C@H](NC(=O)c1ccc(F)cc1)C(=O)OCC(=O)NCc1ccc(F)cc1	-1.6	-4.9	2.9	-6.9	-0.9	51.6*	1.7	1.4
O=C(Nc1ccc(N2CCCC2)cc1)C(c1ccccc1)c1ccccc1	7.4	3.3	7.9	8.9	3.6	72.6*	2.2	-1.4
CCc1ccc(NC(=O)Cn2c(=O)c3cccn3c3ccccc32)cc1	3.1	-6.5	-0.7	0.1	1.0	54.8*	4.5	0.9
